A selection: hits, their analogues and other compounds. The true share with any hit is near 1.5%.
EBI2 antag: EBI2 (human) antagonism. P32249. EBI2 beta-arrestin recruitment, luminescence, 7a,25-OHC stimulated. inhibition, % at 5 µM. 360,000 tested, 0.81% active. AID 651636; in the data active means inhibition above about 38%;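 further: enzyme fragment complementation signal reports receptor beta-arrestin coupling in cells; 0% = agonist plus DMSO wells and 100% = wells without agonist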
CCR6 antagonist: antagonists of human CCR6 receptor | P51684 | CHO-K1 CCR6 PathHunter beta-arrestin, luminescence, CCL20-stimulated | inhibition, % at 20 µM | 340,000 tested, 0.49% active | AID 493098;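 active means compounds whose inhibition of the agonist-driven luminescence signal at 20 µM reaches about 50%, limit read from the data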;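 further: cells stimulated with CCL20 at 14 nM final; plate controls were DMSO with CCL20 for no effect and DMSO without agonist for full effect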
APJ antagonist: blocks the human apelin receptor APJ. P35414. CHO-K1 APJ beta-arrestin complementation, luminescence. inhibition, % at 20 µM. 330,000 tested, 0.32% active. AID 2521;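 active means inhibition above about 40% at 20 µM, limit read from the data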;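 further: cells challenged with 10 nM apelin-13 agonist together with compound; plate controls were apelin-13 plus DMSO wells for no effect and DMSO wells lacking apelin-13 for full effect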
APJ agonist: APJ receptor agonism | P35414 | CHO-K1 APJ PathHunter beta-arrestin, luminescence; 0% DMSO wells, 100% apelin | activation, % at 20 µM | 330,000 tested, 0.11% active;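 active means activation more than six SD over the plate average, tested at 20 µM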;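 further: 0% = DMSO alone and 100% = apelin-13 at 10 nM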
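Test system: CHO-K1 APJ beta-arrestin complementation cell line | Compound: Single test compound dose, 20 µM final, 1% DMSO | Incubation: Compound 90 min 25 °C, reagent 1 h | Measured by: beta-gal luminescence | Read-out basis: APJ–arrestin association signal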
CXCR6 inh: blocks human CXCR6 beta-arrestin recruitment | CHO-K1 PathHunter CXCR6 beta-arrestin, luminescence | 360,000 tested, 0.36% active | O00574 | inhibition, % at 20 µM; in the data active means inhibition above about 34%, passing the limit was not always enough;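 further: antagonist mode with CXCL16 agonist at 10 nM final; 0% = 10 nM CXCL16 with DMSO and 100% = unstimulated wells without agonist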
Target sequence (O00574 whole entry, looked up): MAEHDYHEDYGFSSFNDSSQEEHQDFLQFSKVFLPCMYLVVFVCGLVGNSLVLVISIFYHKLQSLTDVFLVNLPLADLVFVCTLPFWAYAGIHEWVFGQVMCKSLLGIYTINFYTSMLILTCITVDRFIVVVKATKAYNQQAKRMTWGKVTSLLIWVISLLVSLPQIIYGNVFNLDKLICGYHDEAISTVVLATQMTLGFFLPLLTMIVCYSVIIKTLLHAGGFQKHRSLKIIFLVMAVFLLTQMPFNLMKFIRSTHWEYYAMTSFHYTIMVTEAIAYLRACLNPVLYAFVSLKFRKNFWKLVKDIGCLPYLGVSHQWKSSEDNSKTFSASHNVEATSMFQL
APJ antag conf: APJ receptor antagonism confirmation; shares compounds with APJ antagonist; inhibition, % at 20 µM; 950 tested, 66% active; APJ beta-arrestin recruitment, luminescence, antagonist mode; in the data active means inhibition above about 50%
An asterisk follows results filed as active; . = no result given.

SMILES | EBI2 antag | CCR6 antagonist | APJ antagonist | APJ agonist | CXCR6 inh | APJ antag conf
COc1ccc(/C=N\Nc2ccc([N+](=O)[O-])cc2)c(C(=O)O)c1OC | -4 | 24 | 47* | -5 | 15 | 60*
CCN(CC)S(=O)(=O)c1cc(OC)ccc1N=Nc1ccc(O)c2ncccc12 | 3 | 55* | 43* | -3 | 36 | 49
CN(Cc1cnn(-c2ccccc2)c1)C(=O)c1cccc(S(=O)(=O)Nc2ccccc2F)c1 | 1 | . | . | . | 3 | .
CC(C)NC(=S)N/N=C1\CCCCC1C1CCCCC1 (stereo not given) | -10 | 85* | 43* | -7 | 28 | 85*
CS(=O)(=O)c1cc(C(=O)O)cc(NCc2ccccc2)c1Oc1ccccc1 | -10 | . | . | . | 6 | .
CCOC(=O)c1sc2nc(C)nc(NCc3ccc(Cl)cc3)c2c1C | 24 | -7 | 4 | 1 | 1 | .
C=CCN(CC=C)Cc1c(O)ccc2c1oc(=O)c1ccccc12 | 11 | 13 | 47* | -11 | 37 | 78*
N#C/C(=C/C1=C(N2CCOCC2)C(=C/c2ccccc2)/CC1)C(=O)Nc1ccccc1F | 21 | 45 | . | . | 30 | .
CCOc1ccc(NC(=O)C2CCC(CNc3c(N4CCCCC4)c(=O)c3=O)CC2)cc1 (stereo not given) | -4 | -1 | 47* | -2 | 6 | 19
CCOc1ccc(-c2c(C(=O)N/N=C/c3cccc(Br)c3)nnn2-c2nonc2N)cc1 | 18 | 18 | 45* | -4 | 15 | 47
O=C(COc1ccccc1)N1CCN(c2ncccn2)CC1 | 24 | 3 | -5 | -3 | -6 | .
COc1cc(/C=C2\SC(=S)N(Nc3ncc(C(F)(F)F)cc3Cl)C2=O)ccc1O | 40 | 68* | 51* | -20 | 60* | 105*
O=C(c1[nH]c(C(F)(F)F)nc1-c1ccccc1)N1CCN(c2ncc(C(F)(F)F)cc2Cl)CC1 | -4 | . | . | . | 4 | .
CN(C)c1ccc(N=Nc2ccc(C(=O)O)cc2)cc1 | 9 | 27 | 18 | -5 | 27 | .
CCc1ccc(S(=O)(=O)/N=C2\C=C(Nc3ccc(C(=O)O)cc3)C(=O)c3ccccc32)cc1 | -8 | 16 | 1 | -4 | 14 | .
COC(=O)/C=C1\OC(C2CC2)c2ccccc21 (stereo not given) | -35 | . | . | . | . | .
CC1(C)C(c2ccccc2)=NC(c2ccc(Br)cc2)N1O (stereo not given) | 20 | 58* | 77* | -11 | 34 | 33
CCOc1ccc(N2C(=O)CC(Cc3ccc(Br)cc3)C2=O)cc1 (stereo not given) | 8 | -2 | 65* | -3 | 2 | 36
COCCCNc1ccn2nc(-c3ccc(Cl)cc3)cc2n1 | 10 | . | . | . | -2 | .
CCN1CCN(CC(=O)N2N=C(c3cccs3)CC2c2ccc(OC)c(OC)c2)C(=O)C1=O (stereo not given) | -3 | 5 | 7 | -1 | 2 | .
COc1cc(/C=C2\SC(=S)N(Nc3ccccc3)C2=O)ccc1O | 15 | 74* | 56* | -7 | 51* | 97*
CCCCCCCCN1C(=O)[C@H](CC(=O)NCc2ccc(C)o2)C[C@@]2(C(=O)OC)CCCCC=C12 | 1 | . | . | . | 6 | .
CCc1ccc(NC(=O)c2ccc(C3SCC(=O)N3CCc3ccccc3)cc2)cc1 (stereo not given) | 14 | 5 | 62* | 2 | -6 | -9
C=CCNC(=S)N/N=C(\C)c1ccccn1 | 38 | 50 | 67* | -6 | 20 | 48
Clc1ccc(-c2nn3c(-c4ccccc4)nnc3s2)cc1 | 8 | 10 | 43* | -2 | -2 | 16
SMILES | EBI2 antag | CCR6 antagonist | APJ antagonist | APJ agonist | CXCR6 inh | APJ antag conf
COc1ccc(OC)c(-n2c(-c3ccc(O)cc3O)n[nH]c2=S)c1 | 3 | 5 | -5 | 2 | 5 | .
Clc1nssc1=Nc1ccc(Br)cc1 | 25 | 15 | . | . | 1 | .
COC(=O)c1csc(-c2ccc(CO)o2)n1 | 4 | . | . | . | 5 | .
CCN(CC)CCCn1c2c(c(SCC(=O)Nc3cc(OC)cc(OC)c3)nc1=O)CCC2 | 3 | 1 | 55* | -3 | 8 | 18
Cc1nn(Cc2ccc(F)cc2)c(C)c1NC(=O)c1cnn2c1NC(c1ccccc1)CC2C(F)(F)F (stereo not given) | 0 | -9 | -15 | -1 | -14 | .
COc1ccc2c(c1)[C@H]1[C@H](CO2)[C@H](c2ccccc2)[C@]2(C)C(=O)N[C@@H](C)C(=O)N12 | . | . | 42* | -9 | . | 47
Cc1nc2c(OCc3ccc(Cl)cc3)cccn2c1N(C)C(=O)CCC1CCCC1 | 23 | . | . | . | -6 | .
CCC(C)(C)C1CCC2(CC1)NC(=O)N(CC(=O)N1CCN(c3ccccc3OC)CC1)C2=O (stereo not given) | -18 | . | . | . | 2 | .
O=C(Nc1ccc2c(c1)OCO2)N1CCN(c2cccc(C(F)(F)F)c2)CC1 | -2 | 11 | -1 | -1 | -6 | .
Cc1cc(C(=O)Nc2ccc3c(c2)CCC3)ccc1[N+](=O)[O-] | 8 | 12 | -11 | -3 | -9 | .
COc1ccc(-c2c3c(nc4sc(C(=O)Nc5cc(C)on5)c(N)c24)CCC3)cc1 | 25 | 9 | 55* | -17 | 10 | 30
O=C1C=C(N2CCOCC2)CO1 | -3 | 7 | 42* | -4 | 7 | -5
CCCCCCCCCCCCCCCC(O)C(N)CO (stereo not given) | 3 | 24 | 41* | -3 | 9 | 47
COCCNC(=O)C1CCCN(Cc2ccccc2-c2ccccc2)CC1 (stereo not given) | -5 | . | . | . | -2 | .
Cc1occc1C(=O)NNC(=S)Nc1cccc([N+](=O)[O-])c1 | -4 | 32 | 45* | -5 | 4 | 47
CCCCS(=O)(=O)/C=C\C=C/S(=O)(=O)CCCC | 51* | 81* | 69* | -7 | 78* | 89*
CC(C)(C)NC(=O)N1CCN(c2ncccc2C(F)(F)F)CC1 | -14 | 11 | 11 | 1 | -4 | .
CCC1=NN(C(=O)c2ccc(Cl)cc2)C(O)(c2ccccc2)C1 (stereo not given) | 11 | 48 | 41* | -3 | 33 | 48
CCOC(=O)N1CCN(C(=O)c2cccn3c(=O)c4cc(Cl)ccc4nc23)CC1 | -4 | -20 | 17 | -2 | -2 | .
CCC(CO)NC(=O)c1ccc(-c2nn(C)c(=O)c3ccccc23)cc1 (stereo not given) | -3 | -6 | 50* | 1 | 3 | 16
Cc1ccc(C2=NN3C(C(=O)c4ccccc4)Oc4ccccc4C3C2)cc1 (stereo not given) | 18 | 13 | 46* | 3 | 20 | 46
Cc1n[nH]c(C)c1S(=O)(=O)N1CCC(C(=O)N2CCn3c2nc2ccccc23)CC1 | 34 | 73* | 66* | -12 | 52* | 100*
CNC(=S)N1N=C(c2ccc(C)cc2)CC1c1ccc(OC)c(OC)c1 (stereo not given) | 32 | 8 | 14 | -1 | -8 | .
Fc1cc2ncn(Cc3ccccc3)c2cc1F | -6 | 1 | 61* | -4 | -4 | -23
